The values that follow come from article PMC3861893 (Journal of medicinal chemistry, 2012).

For one series, the target named is TLR2 (Homo sapiens, UniProt O60603). In words: In cyto europium TRF competition binding assay. The following applies: Ki (summary statement), cell line not specified, summary in discussion.
Series [1] deals with antigen-specific CD8+ T cells. Description: In vivo cellular immune response assay. The conditions noted are these: for response rate of tetramer positive CD8+ T cells (day 7 = 100%): average, n = 3. The arrangement: species or system C57BL/6 (B6) mice. A digest of the protocol:
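Mice aged 6-8 weeks immunized i.v. with 200 μL of 100 μg Trp1455/9M peptide, 50 μg anti-CD40 mAb (FGK-45.5) and 50 μg TLR2 agonist (test compound, Pam2CSK4 or Pam3CSK4). Submandibular blood taken on days 7, 21 and 34, red cells lysed with ammonium chloride. Stained 40 min on ice with anti-CD8a, PE Trp1455/9M/H-2Db tetramer and anti-MHC II. Tetramer+ CD8+ cells gated by flow cytometry; n=3.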

A word on the Ki: it is a measure of affinity in units of concentration, obtained from inhibition or displacement.

Chain of TLR2 (O60603 21-784): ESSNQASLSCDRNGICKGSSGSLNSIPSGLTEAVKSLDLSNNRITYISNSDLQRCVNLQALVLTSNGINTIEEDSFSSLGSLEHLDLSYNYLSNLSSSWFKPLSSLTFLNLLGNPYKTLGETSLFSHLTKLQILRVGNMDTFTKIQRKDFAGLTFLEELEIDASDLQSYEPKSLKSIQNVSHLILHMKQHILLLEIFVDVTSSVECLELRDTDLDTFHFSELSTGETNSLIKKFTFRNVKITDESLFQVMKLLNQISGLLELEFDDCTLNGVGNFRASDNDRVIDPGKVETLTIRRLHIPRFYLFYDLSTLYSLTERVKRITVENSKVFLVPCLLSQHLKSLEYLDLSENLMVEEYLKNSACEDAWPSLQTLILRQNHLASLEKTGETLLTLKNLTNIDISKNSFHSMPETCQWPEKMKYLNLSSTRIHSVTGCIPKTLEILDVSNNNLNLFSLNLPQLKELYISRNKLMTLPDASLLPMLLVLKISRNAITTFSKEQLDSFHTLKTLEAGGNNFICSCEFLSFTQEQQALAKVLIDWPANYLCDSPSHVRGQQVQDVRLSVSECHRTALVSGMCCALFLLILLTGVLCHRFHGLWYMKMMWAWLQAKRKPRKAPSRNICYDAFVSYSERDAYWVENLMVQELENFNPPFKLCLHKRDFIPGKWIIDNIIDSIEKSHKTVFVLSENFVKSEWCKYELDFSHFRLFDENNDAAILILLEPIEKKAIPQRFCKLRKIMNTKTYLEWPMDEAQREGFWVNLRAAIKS

`CCCCCCCCCCCCCCCC(=O)OC[C@H](CSC[C@H](NC(=O)COCC(=O)NCCCOCCOCCOCCCNC(=O)CCSC1CC(=O)N(CCNC(=O)CCCCCN2C(=CC=C3CCCC(C=CC4=[N+](CCCCS(=O)(=O)O)c5ccc(S(=O)(=O)[O-])cc5C4(C)C)=C3Oc3ccc(S(=O)(=O)O)cc3)C(C)(C)c3cc(S(=O)(=O)O)ccc32)C1=O)C(=O)NCC(=O)N[C@H](CO)C(=O)NCCCOCCOCCOCCCNC(=O)COCC(N)=O)OC(=O)CCCCCCCCCCCCCCC` (stereo partly shown) [Compound 13, IRDye800CW-Mpr-PEGO-Dhc(Pam2)-Gly-DSer-PEGO-NH2] showed a Ki on TLR2 of under 100 nM.

As for `CCCCCCCCCCCCCCCC(=O)OC[C@H](CSC[C@H](NC(=O)COCC(=O)NCCCOCCOCCOCCCNC(C)=O)C(=O)NCC(=O)N[C@H](CO)C(=O)NCCCOCCOCCOCCCNC(=O)COCC(N)=O)OC(=O)CCCCCCCCCCCCCCC` [Compound 10], the “response rate of tetramer positive CD8+ T cells (day 7 = 100%)” value in series [1] (day 21 post-immunization) came to 25.7%; in series [1] (day 34 post-immunization), 12.7%. Further, the “signs or symptoms of stress or toxicity in mice” value in series [1] (over the course of the experiment (34 days), 50 μg i.v.) is given as “No signs or symptoms of stress or toxicity were observed”.
